The source made the active and inactive calls. No cut-off for these calls is given here.
Tests used:
Mus musculus [1] = organism: Mus musculus; experiment: Protective index, ratio of TD50 for albino CF-1 mouse to ED50 for albino CF-1 mouse assessed as protection against 6 Hz psychomotor seizure; assay type: functional
Outline: (§1)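 Protection index = TD50 (rotorod, mice, i.p.) divided by ED50 from MES or 6 Hz test, each at its time of peak effect.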

Rattus norvegicus [2] = experiment: Acute toxicity in Sprague-Dawley rat assessed as motor impairment at 300 mg/kg, ip after 0.5 hrs; assay type: organism-based; set-up: dose 300 mg/kg, route intraperitoneal; details: in vivo
Outline: (§2)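 Male albino Sprague Dawley rats, two per dose, given test compound i.p. as a suspension in 0.5% methyl cellulose. Behaviour was closely observed and recorded over 4 h to detect acute motor impairment. Values are scored as animals toxic over animals tested at each time point.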

Mus musculus [3] = experiment: Anticonvulsant activity in albino CF-1 mouse assessed as protection against 6 Hz psychomotor seizure at 100 mg/kg, ip after 2 hrs by minimal clonic seizure test; assay type: functional
Outline: (§3)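 Male CF-1 mice (18–25 g), i.p. 100 mg/kg in 0.5% methyl cellulose suspension; 6 Hz corneal stimulation, 32 mA for 3 s, four mice per time point. Protected if no minimal clonic phase with stereotyped automatistic behaviour.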

Rattus norvegicus [4] = experiment: Anticonvulsant activity in Sprague-Dawley rat assessed as protection against maximal electroshock-induced seizures at 30 mg/kg, po after 0.5 hrs; assay type: functional, organism-based; set-up: dose 30 mg/kg
Outline: (§4)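 Male Sprague Dawley rats (100–150 g; 115–150 g in text), compound suspended in 0.5% methyl cellulose, given orally; MES challenge: 60 Hz alternating current, 150 mA, 0.2 s via corneal electrodes primed with 0.5% tetracaine HCl electrolyte. Protection = abolition of hind limb tonic extension; four rats per time point, scored as number protected.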

Rattus norvegicus [5] = experiment: Anticonvulsant activity in Sprague-Dawley rat assessed as protection against pilocarpine-induced status epilepticus at 200 mg/kg, ip; assay type: functional, organism-based; set-up: dose 200 mg/kg
Outline: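 Male albino Sprague Dawley rats (150–180 g) dosed i.p., then challenged with pilocarpine; qualitative screen scored as protection or no protection, seizure severity graded on the Racine scale; N/F and deaths recorded, time taken post first Stage III seizure.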

Mus musculus [6] = experiment: Anticonvulsant activity in ip dosed albino CF-1 mouse assessed as dose required to protect against maximal electroshock-induced seizures after 2 hrs; assay type: functional
Outline: (§5)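 Male CF-1 mice (18–25 g), i.p. in 0.5% methyl cellulose at 30, 100 and 300 mg/kg; MES: 60 Hz, 50 mA, 0.2 s through tetracaine-primed corneal electrodes; protection = abolished hind limb tonic extension. Value given as minimum dose active in half or more of mice.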

Rattus norvegicus [7] = experiment: Toxicity in Sprague-Dawley rat assessed as change in body weight at 200 mg/kg, ip measured after 24 hrs of clonus of one of the fore limbs seizure stage in non-protected rat; assay type: organism-based; set-up: dose 200 mg/kg, route intraperitoneal; details: in vivo
Outline: (§6)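 Male Sprague Dawley rats (150–180 g) dosed i.p. then challenged with pilocarpine; body weight change measured 24 h after first Stage III seizure, split by protected and non-protected rats, given ± S.E.M.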

Mus musculus [8] = experiment: Anticonvulsant activity in ip dosed albino CF-1 mouse assessed as dose required to protect against maximal electroshock-induced seizures after 4 hrs; assay type: functional; outline: as §5
Rattus norvegicus [9] = experiment: Neurotoxicity in Sprague-Dawley rat assessed as motor impairment at 30 mg/kg, po after 0.25 hrs by rotarod test; assay type: toxicity, organism-based; set-up: dose 30 mg/kg, route oral; details: in vivo
Mus musculus [10] = experiment: Anticonvulsant activity in albino CF-1 mouse assessed as protection against 6 Hz psychomotor seizure at 100 mg/kg, ip after 0.5 hrs by minimal clonic seizure test; assay type: functional; outline: as §3
Rattus norvegicus [11] = experiment: Neurotoxicity in Sprague-Dawley rat assessed as motor impairment at 30 mg/kg, po after 1 hr by rotarod test; assay type: toxicity, organism-based; set-up: dose 30 mg/kg, route oral; details: in vivo
Rattus norvegicus [12] = experiment: Anticonvulsant activity in Sprague-Dawley rat assessed as protection against maximal electroshock-induced seizures at 30 mg/kg, po after 1 hr; assay type: functional, organism-based; set-up: dose 30 mg/kg; outline: as §4
Mus musculus [13] = experiment: Anticonvulsant activity in ip dosed albino CF-1 mouse assessed as protection against 6 Hz psychomotor seizure after 0.25 hrs by minimal clonic seizure test; assay type: functional; details: albino CF-1, ip
Outline: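 Quantitative 6 Hz test in male CF-1 mice dosed i.p.; 32 mA for 3 s via corneal electrodes at time of peak effect; ED50 with 95% confidence interval, slope and standard error reported.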

Mus musculus [14] = experiment: Anticonvulsant activity in albino CF-1 mouse assessed as protection against 6 Hz psychomotor seizure at 100 mg/kg, ip after 0.25 hrs by minimal clonic seizure test; assay type: functional; details: route intraperitoneal; outline: as §3
Mus musculus [15] = experiment: Anticonvulsant activity in ipp dosed albino CF-1 mouse assessed as protection against subcutaneous metrazol-induced seizures after 1 hr; assay type: functional; details: albino CF-1, sc
Rattus norvegicus [16] = experiment: Acute toxicity in Sprague-Dawley rat assessed as motor impairment at 100 mg/kg, ip after 1 hr; assay type: organism-based; set-up: dose 100 mg/kg, route intraperitoneal; details: in vivo; outline: as §2
Rattus norvegicus [17] = experiment: Neurotoxicity in Sprague-Dawley rat assessed as motor impairment at 30 mg/kg, po after 2 hrs by rotarod test; assay type: toxicity, organism-based; set-up: dose 30 mg/kg, route oral; details: in vivo
[18] = Neurotoxicity in ip dosed albino CF-1 mouse assessed as motor impairment after 8 hrs by rotarod test; assay type: toxicity, organism-based; details: in vivo, read-out: ID50
Rattus norvegicus [19] = experiment: Neurotoxicity in Sprague-Dawley rat assessed as motor impairment at 30 mg/kg, po after 4 hrs by rotarod test; assay type: toxicity, organism-based; set-up: dose 30 mg/kg, route oral; details: in vivo
Rattus norvegicus [20] = experiment: Acute toxicity in Sprague-Dawley rat assessed as motor impairment at 300 mg/kg, ip after 0.25 hrs; assay type: organism-based; set-up: dose 300 mg/kg, route intraperitoneal; details: in vivo; outline: as §2
Rattus norvegicus [21] = experiment: Anticonvulsant activity in Sprague-Dawley rat assessed as protection against maximal electroshock-induced seizures at 30 mg/kg, po after 2 hrs; assay type: functional; outline: as §4
Rattus norvegicus [22] = experiment: Acute toxicity in Sprague-Dawley rat assessed as motor impairment at 100 mg/kg, ip after 0.5 hrs; assay type: organism-based; set-up: dose 100 mg/kg, route intraperitoneal; details: in vivo; outline: as §2
Mus musculus [23] = experiment: Anticonvulsant activity in albino CF-1 mouse assessed as protection against subcutaneous metrazol-induced seizures at 300 mg/kg, ip after 4 hrs; assay type: functional, organism-based; set-up: dose 300 mg/kg
Outline: (§7)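 Male CF-1 mice, i.p. at 30, 100, 300 mg/kg in 0.5% methyl cellulose; metrazol dose convulsing 97% of animals injected s.c. in midline neck fold, mice isolated and watched 30 min; protected if no 3–5 s clonic spasm episode of limbs, jaws or vibrissae.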

Mus musculus [24] = experiment: Anticonvulsant activity in albino CF-1 mouse assessed as protection against 6 Hz psychomotor seizure at 100 mg/kg, ip after 4 hrs by minimal clonic seizure test; assay type: functional, organism-based; set-up: dose 100 mg/kg; outline: as §3
Rattus norvegicus [25] = experiment: Anticonvulsant activity in Sprague-Dawley rat assessed as protection against maximal electroshock-induced seizures at 30 mg/kg, po after 4 hrs; assay type: functional, organism-based; set-up: dose 30 mg/kg; outline: as §4
Rattus norvegicus [26] = experiment: Acute toxicity in Sprague-Dawley rat assessed as motor impairment at 100 mg/kg, ip after 0.25 hrs; assay type: organism-based; set-up: dose 100 mg/kg, route intraperitoneal; details: in vivo; outline: as §2
Mus musculus [27] = organism: Mus musculus; experiment: Protective index, ratio of TD50 for albino CF-1 mouse to ED50 for albino CF-1 mouse assessed as protection against maximal electroshock-induced seizures; assay type: functional; outline: as §1
Mus musculus [28] = experiment: Anticonvulsant activity in albino CF-1 mouse assessed as protection against maximal electroshock-induced seizures at 300 mg/kg, ip after 0.5 hrs; assay type: functional, organism-based; set-up: dose 300 mg/kg; outline: as §5
Rattus norvegicus [29] = experiment: Anticonvulsant activity in Sprague-Dawley rat assessed as protection against maximal electroshock-induced seizures at 30 mg/kg, po after 0.25 hrs; assay type: functional, organism-based; set-up: dose 30 mg/kg; outline: as §4
Rattus norvegicus [30] = experiment: Acute toxicity in Sprague-Dawley rat assessed as motor impairment at 100 mg/kg, ip after 2 hrs; assay type: organism-based; set-up: dose 100 mg/kg, route intraperitoneal; details: in vivo; outline: as §2
Mus musculus [31] = experiment: Anticonvulsant activity in albino CF-1 mouse assessed as protection against 6 Hz psychomotor seizure at 100 mg/kg, ip after 1 hr by minimal clonic seizure test; assay type: functional; details: route intraperitoneal; outline: as §3
Rattus norvegicus [32] = experiment: Acute toxicity in Sprague-Dawley rat assessed as motor impairment at 100 mg/kg, ip after 4 hrs; assay type: organism-based; set-up: dose 100 mg/kg, route intraperitoneal; details: in vivo; outline: as §2
Rattus norvegicus [33] = experiment: Acute toxicity in Sprague-Dawley rat assessed as motor impairment at 300 mg/kg, ip after 1 hr; assay type: organism-based; set-up: dose 300 mg/kg, route intraperitoneal; details: in vivo; outline: as §2
Mus musculus [34] = experiment: Anticonvulsant activity in albino CF-1 mouse assessed as protection against subcutaneous metrazol-induced seizures at 300 mg/kg, ip after 0.5 hrs; assay type: functional, organism-based; set-up: dose 300 mg/kg; outline: as §7
[35] = Octanol-phosphate buffer partition coefficient, log P of the compound at 5 mg, after 24 hrs by UV spectroscopic analysis; assay type: physicochemical
Outline: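 5 mg compound added to 10 mL octanol plus 10 mL phosphate buffer in stoppered tube, mechanically shaken 24 h at room temperature, then left in separating funnel 6 h to equilibrate.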

Mus musculus [36] = experiment: Anticonvulsant activity in ip dosed albino CF-1 mouse assessed as protection against maximal electroshock-induced seizures after 1 hr; assay type: functional; details: albino CF-1, ip
Mus musculus [37] = experiment: Neurotoxicity in albino CF-1 mouse assessed as motor impairment at 300 mg/kg, ip after 4 hrs by rotarod test; assay type: toxicity, organism-based; set-up: dose 300 mg/kg, route intraperitoneal; details: in vivo
Outline: (§8)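 Minimal motor impairment in male CF-1 mice by rotorod after i.p. dosing; toxic if animal falls off rotating rod 3 times within 1 min. Screen doses 30, 100, 300 mg/kg; quantitative TD50 (95% confidence interval) determined at time of peak effect.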

Rattus norvegicus [38] = experiment: Toxicity in Sprague-Dawley rat assessed as change in body weight at 200 mg/kg, ip measured after 24 hrs of clonus of one of the fore limbs seizure stage in protected rat; assay type: organism-based; set-up: dose 200 mg/kg, route intraperitoneal; details: in vivo; outline: as §6
Rattus norvegicus [39] = experiment: Neurotoxicity in Sprague-Dawley rat assessed as motor impairment at 30 mg/kg, po after 0.5 hrs by rotarod test; assay type: toxicity, organism-based; set-up: dose 30 mg/kg, route oral; details: in vivo
Mus musculus [40] = experiment: Neurotoxicity in albino CF-1 mouse assessed as motor impairment at 300 mg/kg, ip after 0.5 hrs by rotarod test; assay type: toxicity, organism-based; set-up: dose 300 mg/kg, route intraperitoneal; details: in vivo; outline: as §8

O=C(N/N=C\c1ccc(Oc2ccc(F)cc2)cc1)c1ccncc1
PI (Mus musculus [1]): 6.44 | Activity (Rattus norvegicus [2]): Toxic | Activity (Mus musculus [3]): inactive | Activity (Rattus norvegicus [4]): inactive | Activity (Rattus norvegicus [5]): inactive | Activity (Mus musculus [6]): 100 mg/kg | Activity (Rattus norvegicus [7]): 24.2 g | Activity (Mus musculus [8]): 300 mg/kg | Activity (Rattus norvegicus [9]): Non-toxic | Activity (Mus musculus [10]): Active | Activity (Rattus norvegicus [11]): Non-toxic | Activity (Rattus norvegicus [12]): inactive | ED50 (Mus musculus [13]): 53.3 mg/kg | Activity (Mus musculus [14]): 75% | ED50 (Mus musculus [15]): > 250 mg/kg | Activity (Rattus norvegicus [16]): Non-toxic | Activity (Rattus norvegicus [17]): Non-toxic | TD50 at 8 h [18]: 344 mg/kg | Activity (Rattus norvegicus [19]): Non-toxic | Activity (Rattus norvegicus [20]): Toxic | Activity (Rattus norvegicus [21]): 25% | Activity (Rattus norvegicus [22]): Non-toxic | Activity (Mus musculus [23]): inactive | Activity (Mus musculus [24]): inactive | Activity (Rattus norvegicus [25]): inactive | Activity (Rattus norvegicus [26]): Non-toxic | PI (Mus musculus [27]): 2.67 | Activity (Mus musculus [28]): inactive | Activity (Rattus norvegicus [29]): inactive | Activity (Rattus norvegicus [30]): Non-toxic | Activity (Mus musculus [31]): 50% | Activity (Rattus norvegicus [32]): Non-toxic | Activity (Rattus norvegicus [33]): Toxic | Activity (Mus musculus [34]): inactive | logP at 24 h [35]: 3.5 | ED50 (Mus musculus [36]): 128 mg/kg | Activity (Mus musculus [37]): Non-toxic | Activity (Rattus norvegicus [38]): Non-toxic | Activity (Rattus norvegicus [39]): Non-toxic | Activity (Mus musculus [40]): Non-toxic
